Assay results published in ChEMBL document CHEMBL1126744, “Synthesis and structure-activity relationships of phenyl-substituted benzylamine antimycotics: a novel benzylbenzylamine antifungal agent for systemic treatment” (1993).
≈ marks a conversion by molar mass, not a printed value.

Experiments:
[1] = tested on: Sporothrix schenckii; assay: In vitro antifungal activity against Sporothrix schenck ii expressed as MIC (mg/L); assay type: functional
Method in brief: (§1)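 Fungi were grown on Kimmig agar (30 °C, 21 days) and harvested with a spatula. They were tested in glass tubes of Sabouraud's dextrose broth (pH 6.5) containing DMSO-dissolved compound serially diluted in medium. After 7 days at 30 °C, MIC was read as the lowest concentration with no macroscopically visible growth.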

[2] = tested on: Candida albicans; assay: In vitro antifungal activity against Candida albicans delta9 expressed as MIC (mg/L); assay type: functional
Method in brief: (§2)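 Tube broth dilution in malt extract broth (pH 4.8). Blastospores came from yeast nitrogen base cultures shaken at 37 °C for about 30 h. Compounds in DMSO were serially diluted in the broth. After 48 h at 30 °C, MIC was taken as the lowest concentration without macroscopically detectable growth.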

[3] = tested on: Candida albicans; assay: In vitro antifungal activity against Candida albicans delta124 expressed as MIC (mg/L); assay type: functional; method in brief: as §2
[4] = tested on: Candida parapsilosis; assay: In vitro antifungal activity against Candida parapsilosis delta39 expressed as MIC (mg/L); assay type: functional; settings: Lodderomyces parapsilosis; method in brief: as §2
[5] = tested on: Microsporum canis; assay: In vitro antifungal activity against Microsporum canis expressed as MIC (mg/L); assay type: functional; method in brief: as §1
[6] = tested on: Trichophyton benhamiae; assay: In vitro antifungal activity against Trichophyton mentagrophytes expressed as MIC (mg/L); assay type: functional, Arthroderma benhamiae; method in brief: as §1
[7] = tested on: Aspergillus fumigatus; assay: In vitro antifungal activity against Aspergillus fumigatus expressed as MIC (mg/L); assay type: functional
Method in brief: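 Broth dilution in glass tubes with Sabouraud's dextrose broth (pH 6.5). Inoculum was filamentous growth scraped from Kimmig agar cultures (30 °C, 21 days). Compounds were dissolved in DMSO and serially diluted in medium. Tubes were incubated 72 h at 30 °C. MIC is the lowest concentration with no macroscopically visible growth.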

[8] = tested on: Cavia porcellus; assay: Percent mycological cure in guinea pig skin candidosis model (topical treatment twice daily for 5 days starting 3 days after inoculation) using 2% solution (ED50=1.32%); assay type: functional
[9] = tested on: Cavia porcellus; assay: In vivo inhibition in guinea pig trichophytosis model; assay type: functional
[10] = tested on: Cavia porcellus; assay: Percent mycological cure at a dose of 8 mg/kg per day in guinea pig trichophytosis model (treatment once daily for 9 days starting on the day of inoculation); assay type: functional

Structure (SMILES)	MIC [1] [µg/mL]	MIC [2] [µg/mL]	MIC [3] [µg/mL]	MIC [4] [µg/mL]	MIC [5] [µg/mL]	MIC [6] [µg/mL]	MIC [7] [µg/mL]	Cure [8] [%]	ED50 [9] [mg/kg/day]	Cure [10] [%]
C=C(c1ccccc1)c1ccc(CN(C)Cc2cccc3ccccc23)cc1	1.56 (≈ 4.29 µM)	> 200	> 200	0.8 (≈ 2.2 µM)	0.01 (≈ 0.0275 µM)	0.01 (≈ 0.0275 µM)	> 200			
CCN(c1ccccc1)c1ccc(CN(C)Cc2cccc3ccccc23)cc1	3.13 (≈ 8.23 µM)	> 200	> 200	3.13 (≈ 8.23 µM)	0.006 (≈ 0.0158 µM)	0.006 (≈ 0.0158 µM)	> 200			
CN(Cc1ccc(-c2ccccc2)cc1)Cc1cccc2ccccc12	> 200	> 200	> 200	> 200	> 200	10 (≈ 29.6 µM)	> 200			
CN(Cc1ccc(C(C)(C)c2ccccc2)cc1)Cc1cccc2ccsc12	0.2 (≈ 0.519 µM)	0.4 (≈ 1.04 µM)	0.8 (≈ 2.07 µM)	0.05 (≈ 0.13 µM)	0.003 (≈ 0.00778 µM)	0.003 (≈ 0.00778 µM)	0.1 (≈ 0.259 µM)			
CN(Cc1ccc(Oc2ccccc2)cc1)Cc1cccc2ccccc12	> 200	> 200	> 200	> 200	0.8 (≈ 2.26 µM)	0.4 (≈ 1.13 µM)	> 200			
CN(Cc1ccc(C2(c3ccccc3)CC2)cc1)Cc1cccc2ccccc12	0.1 (≈ 0.265 µM)	1.56 (≈ 4.13 µM)	3.13 (≈ 8.29 µM)	0.1 (≈ 0.265 µM)	0.003 (≈ 0.00795 µM)	0.006 (≈ 0.0159 µM)	1.56 (≈ 4.13 µM)			
CN(Cc1ccc(C(=O)c2ccccc2)cc1)Cc1cccc2ccccc12	> 200	> 200	> 200	50 (≈ 137 µM)	0.1 (≈ 0.274 µM)	0.05 (≈ 0.137 µM)	> 200			
CN(Cc1ccc(C(C)(C)c2ccccc2)cc1)Cc1cccc2c(Cl)csc12	0.8 (≈ 1.9 µM)	1.56 (≈ 3.71 µM)	1.56 (≈ 3.71 µM)	0.1 (≈ 0.238 µM)	0.02 (≈ 0.0476 µM)	0.02 (≈ 0.0476 µM)	0.2 (≈ 0.476 µM)			
CC(=O)N(c1ccccc1)c1ccc(CN(C)Cc2cccc3ccccc23)cc1	> 200	> 200	> 200	> 200	3.13 (≈ 7.93 µM)	0.8 (≈ 2.03 µM)	> 200			
Cc1ccc(C(C)(C)c2ccc(CN(C)Cc3cccc4ccccc34)cc2)cc1	0.4 (≈ 1.02 µM)	6.25 (≈ 15.9 µM)	6.25 (≈ 15.9 µM)	0.1 (≈ 0.254 µM)	0.1 (≈ 0.254 µM)	0.1 (≈ 0.254 µM)	12.5 (≈ 31.8 µM)			
CN(Cc1ccc(/C=C/c2ccccc2)cc1)Cc1cccc2ccccc12	> 200	> 200	> 200	> 200	0.01 (≈ 0.0275 µM)	0.1 (≈ 0.275 µM)	> 200			
CN(Cc1ccc(Cc2ccccc2)cc1)Cc1cccc2ccccc12	1.56 (≈ 4.44 µM)	50 (≈ 142 µM)	> 100	6.25 (≈ 17.8 µM)	0.05 (≈ 0.142 µM)	0.05 (≈ 0.142 µM)	> 100			
CN(Cc1ccc(C(C)(C)c2ccccc2)cc1)Cc1cccc2ccccc12	0.2 (≈ 0.527 µM)	0.8 (≈ 2.11 µM)	1.56 (≈ 4.11 µM)	0.1 (≈ 0.263 µM)	0.003 (≈ 0.0079 µM)	0.006 (≈ 0.0158 µM)	0.1 (≈ 0.263 µM)	90	4.6	100
CN(Cc1ccc(Nc2ccccc2)cc1)Cc1cccc2ccccc12	> 200	> 200	> 200	> 200	> 100	> 100	> 200			
CN(Cc1ccc(C(C)(C)C)cc1)Cc1cccc2ccccc12 [BUTENAFINE]	0.2 (≈ 0.63 µM)	12.5 (≈ 39.4 µM)	25 (≈ 78.7 µM)	0.8 (≈ 2.52 µM)	0.01 (≈ 0.0315 µM)	0.006 (≈ 0.0189 µM)	0.4 (≈ 1.26 µM)			
COC1=CC(=O)C[C@@H](C)[C@]12Oc1c(Cl)c(OC)cc(OC)c1C2=O [GRISEOFULVIN]									40.7	
CC(=O)N1CCN(c2ccc(OCC3COC(Cn4ccnc4)(c4ccc(Cl)cc4Cl)O3)cc2)CC1 (configuration not stated) [KETOCONAZOLE]									50.8	
CN(C/C=C/C#CC(C)(C)C)Cc1cccc2ccccc12 [TERBINAFINE]	0.4 (≈ 1.37 µM)	6.25 (≈ 21.4 µM)	25 (≈ 85.8 µM)	0.8 (≈ 2.75 µM)	0.006 (≈ 0.0206 µM)	0.003 (≈ 0.0103 µM)	0.8 (≈ 2.75 µM)			
